Screens deposited in PubChem BioAssay by several laboratories.
KCNQ1 inh: blocks the human KCNQ1 potassium channel; P51787; CHO-K1 KCNQ1, FluxOR thallium flux fluorescence; stronger effect = higher value; B-score at 10 µM; 310,000 compounds, 1.3% hits; AID 2642;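 active = compounds whose thallium flux B-score, printed positive for inhibition, exceeds three library SD while starting fluorescence stays within three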;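 also: channel opened by potassium depolarization with thallium stimulus after 20 min compound exposure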
KCNQ1 act: potentiators or activators of human KCNQ1 potassium channel | P51787 | CHO-K1 KCNQ1, thallium flux FluxOR fluorescence; stronger effect = higher value | B-score at 10 µM | 310,000 compounds, 0.35% hits | AID 2648;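 active = fluorescence ratio B-score, a plate-corrected score, at least three library SD, with initial intensity B-score within 5 SD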
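Assay system: CHO-K1 cells stably expressing KCNQ1; Medium: assay buffer with matched DMSO; Also added: K+/Tl+ depolarizing stimulus; Dosing: single dose; Timing: dye 90 min, compound 20 min, room temperature; Measured by: kinetic FluxOR thallium fluorescence, 10-s 1-Hz baseline, 110-s post-stimulus read; Read-out: peak-minus-minimum fluorescence over initial fluorescence, negative-control normalized, B-scored.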
KCNK9 inh: inhibitors of human KCNK9 two-pore domain potassium channel. HEK293 KCNK9, FluxOR thallium flux fluorescence; stronger effect = lower value. B-score at 10 µM. 310,000 compounds, 1.2% hits;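 active = ratio B-score over 3 SD below the library mean, with starting fluorescence within 5 SD of its mean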;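 also: negative B-score means less thallium flux so channel inhibition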
hERG rescue: compounds protecting human hERG from proarrhythmic drug block | Q12809 | CHO-hERG, FluxOR thallium flux, dofetilide IC70 present | activation (rescue from dofetilide block), less the hit threshold, % at 10 µM | 310,000 compounds, 0.51% hits;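 active = activation above the mean of controls blocked by dofetilide plus 5 SD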;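 also: thallium influx through hERG after potassium depolarization seen as dye fluorescence rise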
Cl transport mod: modulators of human KCC2 chloride dependent transport | Q9H2X9 | KCC2 cells, thallium flux FluoZin-2 fluorescence | B-score of Tl+ flux slope (higher = more flux/activation; lower = inhibition) at 10 µM | 190,000 compounds, 2.2% hits | AID 1456;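 active = thallium flux slope and its plate-corrected score both differing from the plate sample mean at a set confidence after two filtering rounds, in either direction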;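 also: slope of fluorescence scaled to starting intensity during 10 to 20 s after thallium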
Target sequence (Q9H2X9 whole entry, looked up): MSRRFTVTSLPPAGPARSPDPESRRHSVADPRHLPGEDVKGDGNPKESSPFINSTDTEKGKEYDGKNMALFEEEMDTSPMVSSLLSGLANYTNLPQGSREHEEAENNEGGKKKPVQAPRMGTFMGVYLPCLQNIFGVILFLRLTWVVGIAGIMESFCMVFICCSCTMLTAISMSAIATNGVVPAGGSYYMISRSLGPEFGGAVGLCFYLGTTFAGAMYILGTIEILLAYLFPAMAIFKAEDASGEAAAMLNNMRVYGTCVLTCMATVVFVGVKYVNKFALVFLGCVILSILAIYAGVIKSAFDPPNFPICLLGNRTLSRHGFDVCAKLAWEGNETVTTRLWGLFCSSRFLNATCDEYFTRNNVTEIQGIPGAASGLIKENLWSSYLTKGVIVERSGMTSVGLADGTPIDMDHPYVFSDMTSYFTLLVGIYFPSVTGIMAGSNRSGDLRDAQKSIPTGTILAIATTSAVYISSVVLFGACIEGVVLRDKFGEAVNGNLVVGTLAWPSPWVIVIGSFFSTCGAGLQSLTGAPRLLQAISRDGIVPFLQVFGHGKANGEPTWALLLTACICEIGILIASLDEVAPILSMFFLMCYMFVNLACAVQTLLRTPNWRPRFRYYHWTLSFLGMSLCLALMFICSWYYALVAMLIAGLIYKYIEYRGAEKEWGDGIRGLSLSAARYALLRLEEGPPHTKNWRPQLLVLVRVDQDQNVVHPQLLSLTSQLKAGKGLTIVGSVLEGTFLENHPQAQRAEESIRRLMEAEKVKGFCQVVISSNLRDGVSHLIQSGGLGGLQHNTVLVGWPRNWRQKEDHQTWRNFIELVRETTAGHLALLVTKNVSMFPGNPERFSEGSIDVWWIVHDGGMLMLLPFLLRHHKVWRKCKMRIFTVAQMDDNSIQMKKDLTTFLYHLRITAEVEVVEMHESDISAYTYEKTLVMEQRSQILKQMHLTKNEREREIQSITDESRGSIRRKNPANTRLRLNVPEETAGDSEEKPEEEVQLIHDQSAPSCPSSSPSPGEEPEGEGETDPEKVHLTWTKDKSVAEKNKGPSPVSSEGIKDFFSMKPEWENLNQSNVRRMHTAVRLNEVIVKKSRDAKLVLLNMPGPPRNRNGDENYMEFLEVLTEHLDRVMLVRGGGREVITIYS
KCNK3 inh: human KCNK3 channel inhibition, primary screen. CHO-KCNK3 thallium flux, FluxOR fluorescence; stronger effect = lower value. B-score at 10 µM. 340,000 compounds, 0.84% hits. O14649. AID 602410;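 active = B-score under library mean minus 4 SD, starting fluorescence ratio at most library mean plus 5 SD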;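 also: more negative B-score means stronger inhibition of thallium flux through KCNK3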
KCNQ1 block val: human KCNQ1 channel inhibition, validation assay. shares compounds with KCNQ1 inh. KCNQ1 cell line, FluxOR thallium flux fluorescence. inhibition, % at 10 µM. 1,600 compounds, 93% hits. AID 588353;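 active = primary screen active, with duplicate mean exceeding buffer control mean plus 3 SD of buffer wells, cut at about 28% in these data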;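 also: 0% = buffer control ratio and 100% = XE991 inhibitor control ratio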
CHO KCNQ1 ctr: counter-screen for KCNQ1 inhibitors: effect in parental CHO cells | 1,600 compounds, 21% hits | shares compounds with KCNQ1 inh | parental CHO-K1, FluxOR thallium flux fluorescence ratio; stronger effect = lower value; zero means no signal rise above baseline | fluorescence ratio (Tl flux) at 10 µM | AID 588366;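 active = mean of duplicate thallium-flux fluorescence ratios in parental host cells more than 5 SD below the buffer control mean, cut at about 0.38 in these data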;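 also: ratio is peak minus minimum fluorescence divided by baseline fluorescence; actives read low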
KCNQ1 APC inh: blocks human KCNQ1 current in automated patch clamp. 490 compounds, 20% hits. KCNQ1-CHO cells. shares compounds with KCNQ1 inh. calls only at 10 µM;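 active = KCNQ1 current drop exceeding 3 SD of negative control wells, seen in both duplicate runs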;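 also: steady state current during a 2 s step from -80 to +40 mV; negative values mean current inhibition and positive values mean potentiation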
KCNQ2 spec: selectivity of KCNQ1 inhibitors: inhibition of rat KCNQ2 channel. 1,600 compounds, 71% hits. KCNQ2 cells, FluxOR thallium flux fluorescence. shares compounds with KCNQ1 inh. inhibition, % at 10 µM;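 active = mean percent inhibition of the KCNQ2 thallium signal more than 5 SD above the buffer-only control wells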;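 also: KCNQ2 expressed in CHO cells; 0% = buffer control wells and 100% = XE-991 inhibitor control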
KCNQ1-KCNE1 inh: human KCNQ1/KCNE1 inhibition in KCNQ1 specificity screen. inhibition, % at 10 µM. KCNQ1/KCNE1 cells, FluxOR thallium flux fluorescence. 1,600 compounds, 77% hits. shares compounds with KCNQ1 inh. AID 652147;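 active = mean percent inhibition of duplicate wells above the buffer-only control mean plus 3 SD of those controls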;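 also: 0% = buffer only wells and 100% = XE-991 inhibitor control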
The depositor's hits bear a star; i = inactive; · = no result given; + = active, no number. Sampled rows, rich in hits. Any-hit rate of the full collection: about 4.1%.

SMILES	KCNQ1 inh	KCNQ1 act	KCNK9 inh	hERG rescue	Cl transport mod	KCNK3 inh	KCNQ1 block val	CHO KCNQ1 ctr	KCNQ2 spec	KCNQ1-KCNE1 inh	others
COC(CNC(=O)c1ccc2c3c(onc13)-c1ccccc1C2=O)OC	6*	i	i	-46	i	i	+	0.086*	i	i
O=C(Nc1ccc(Cl)cc1)Nc1cc([N+](=O)[O-])ccc1F	i	i	i	-10	-0.67	i	·	·	·	·
NC1=NC[C@H](c2ccccc2)N1CCCCC1CCCCC1	9*	i	i	-15	0.66	i	116*	0.4	120%*	88%*	KCNQ1 APC inh=+
Cc1cccc(Cn2c(C(C)(C)C)cc3cccnc32)c1	8*	i	i	-10	-1.1	i	64*	0.45	67%*	i
CC(C)(C)c1ccc(S(=O)(=O)N2CCC(c3nc4ccc(Cl)cc4[nH]3)CC2)cc1	10*	i	i	-4	-0.86	i	117*	0.43	101%*	108%*
CCCCCCCN1C2=NCCCN2c2ccccc21	7*	i	i	-15	-0.037	i	50*	0.51	i	55%*
COc1ccc(NC(=O)c2ccc(COc3ccccc3)o2)c(OC)c1	i	i	i	-3	·	i	·	·	·	·
O=C(c1cc(-c2ccccc2Cl)nc2ccccc12)N1CCC1	i	i	i	-17	·	i	·	·	·	·
c1ccc2c(c1)OCCOCCOCCOCCOCCOc1ccccc1OCCOCCOCCO2	8*	i	i	-23	-1	i	80*	0.5	64%*	60%*
OCCNc1c2ccccc2nc2c(F)c(F)c(F)c(F)c12	6*	i	i	-14	-1	i	84*	0.37*	105%*	101%*
Cc1cc(C)nc(NS(=O)(=O)c2ccc(NC(=O)C3(c4ccc([N+](=O)[O-])cc4)CCCC3)cc2)n1	i	i	i	-5	-0.37	i	·	·	·	·
COc1cc(OC)cc(C(=O)Nc2cccc3cccnc23)c1	i	i	i	-2	·	i	·	·	·	·
COc1ccc(NC(C)C(=O)Nc2ccc(C(C)(C)C)cc2)cc1Cl (configuration not stated)	7*	i	i	-4	0	i	146*	0.39	92%*	167%*	KCNQ1 APC inh=i
O=C(Nc1ccccc1)Nc1cccc(Cl)c1	13*	i	i	-13	·	i	86*	0.51	72%*	i
Cc1ccc(-c2cc3nc(C)cc(C)n3n2)cc1	i	i	i	-9	-0.31	i	·	·	·	·
Brc1ccc(COc2ncnc3ccccc23)cc1	9*	i	i	-9	1	i	0	0.44	68%*	42%*
Cc1cccc(N2C(=O)c3cccc4cccc(c34)C2=O)c1	i	i	i	-8	·	i	·	·	·	·
CN(C(=O)c1cccc(NC(=O)Cc2cccc(NC(=O)C3CCN(C(=O)CCc4ccccc4)CC3)c2)c1)C1CC1	·	·	·	·	·	i	·	·	·	·
C[C@@]12C(=O)N(CC3CC3)CC(=O)N1[C@H](/C=C/c1ccccc1)[C@@H]1C(=O)N(c3ccccc3)C(=O)[C@@H]12	i	i	i	-4	·	i	·	·	·	·
O=C(Nc1ccc(Cl)cc1)N(Cc1nc2ccccc2c(=O)[nH]1)Cc1cccs1	i	i	i	-3	-0.047	i	·	·	·	·
CCc1cc(Br)ccc1NC(=S)NCCc1ccccc1	6*	i	i	-9	·	i	65*	0.51	59%*	70%*
CNC(=O)C12CC3CC(CC(Cl)(C3)C1)C2	i	i	i	-4	0.67	i	·	·	·	·
O=C(c1ccc2ccccc2n1)N1CCN(S(=O)(=O)c2ccccc2)CC1	·	·	·	·	·	i	·	·	·	·
Cc1cccc2c1Sc1ccc(Cl)cc1CC2N1CCNCC1 (configuration not stated)	9*	i	i	-21	·	-12*	123*	0.3*	116%*	166%*
CCN(CC)CC(=O)Nc1sc(C)cc1C(=O)c1ccc(C)cc1	7*	i	i	-5	·	i	118*	0.38	91%*	154%*	KCNQ1 APC inh=i
SMILES	KCNQ1 inh	KCNQ1 act	KCNK9 inh	hERG rescue	Cl transport mod	KCNK3 inh	KCNQ1 block val	CHO KCNQ1 ctr	KCNQ2 spec	KCNQ1-KCNE1 inh	others
CC1CCN(CCCOc2ccc(Cl)cc2Br)CC1	6*	i	i	-16	0.056	i	42*	0.48	i	i
COc1cccc(NC(=O)Nc2ccc(C)c(Cl)c2)c1	6*	i	i	-9	-0.81	i	76*	0.52	i	i
COc1ccc(-c2cc(CCC(=O)N3CCN(c4cc(C)ccc4C)CC3)on2)cc1	·	·	·	·	·	i	·	·	·	·
CN1C(=O)CSc2ccc(NC(=O)Nc3ccccn3)cc21	i	i	i	1	0.19	i	·	·	·	·
CC(=O)N1N=C(c2ccc(C)cc2)OC1c1ccc(C)cc1 (configuration not stated)	i	i	i	-7	0.21	i	·	·	·	·
CC(C)c1ccc(NC(=S)NCc2ccc3c(c2)OCO3)cc1	8*	i	i	-15	-1	i	82*	0.51	i	61%*
Cc1nc(Nc2ccc(Cl)c(Cl)c2)sc1C(=O)Nc1ccccc1	i	i	i	-6	0.4	i	·	·	·	·
Cc1ccc(Cl)cc1N1CCN(C(=O)c2cc3c(=O)[nH]c4ccccc4c3n2C)CC1	12*	i	i	-30	-0.68	i	110*	0.51	104%*	i	KCNQ1 APC inh=i
